What was measured:
KM12 = assay: Growth inhibition of human KM12 cells after 48 hrs; format: functional; conditions: KM12, 48 h
Method in brief: (§1)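 NCI-60 human tumour cell line panel screen run at the US National Cancer Institute under its standard cytotoxicity protocol. It covers leukaemia, NSCLC, colon, CNS, melanoma, ovarian, renal, prostate and breast lines. An initial single-dose test was followed by five-dose testing with 48 h compound exposure.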

U-251 = assay: Growth inhibition of human U251 cells after 48 hrs; format: functional; conditions: U-251, 48 h
Method in brief: (§2)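 Run by the NCI 58-cell-line screen under its standard cytotoxicity protocol. Compounds were first tested at a single dose, then at five doses. Cells were exposed to compound for 48 h.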

Candida albicans = assay: Antimicrobial activity against Candida albicans assessed as inhibition at 20 ug/6 mm disk after 1 to 2 days by agar diffusion assay; format: functional
Method in brief: (§3)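 Standard agar diffusion: 6-mm paper disks loaded with 20 µg of compound were placed on inoculated plates. Inhibition-zone diameter (mm) was read after 1 and 2 days of growth.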

DU-145 = assay: Growth inhibition of human DU145 cells after 48 hrs; format: functional; conditions: DU-145, 48 h; method in brief: as §1
[1] = Growth inhibition of human HCT15 cells after 48 hrs; format: functional; conditions: HCT-15, 48 h; method in brief: as §1
Klebsiella pneumoniae = assay: Antimicrobial activity against Klebsiella pneumoniae assessed as inhibition at 20 ug/6 mm disk after 1 to 2 days by agar diffusion assay; format: functional; method in brief: as §3
IGROV-1 = assay: Growth inhibition of human IGROV1 cells after 48 hrs; format: functional; conditions: IGROV-1, 48 h; method in brief: as §1
786-0 = assay: Growth inhibition of human 786-0 cells after 48 hrs; format: functional; conditions: 786-0, 48 h; method in brief: as §1
[2] = Growth inhibition of human SF539 cells after 48 hrs; format: functional; conditions: SF-539, 48 h; method in brief: as §1
TK-10 = assay: Growth inhibition of human TK10 cells after 48 hrs; format: functional; conditions: TK-10, 48 h; method in brief: as §2
MDA-MB-231 = assay: Growth inhibition of human MDA-MB-231 cells after 48 hrs; format: functional; conditions: MDA-MB-231, 48 h; method in brief: as §1
[3] = Growth inhibition of human COLO205 cells after 48 hrs; format: functional; conditions: COLO 205, 48 h; method in brief: as §1
SK-MEL-28 = assay: Growth inhibition of human SK-MEL-28 cells after 48 hrs; format: functional; conditions: SK-MEL-28, 48 h; method in brief: as §1
[4] = Growth inhibition of human HCC2998 cells after 48 hrs; format: functional; conditions: HCC 2998, 48 h; method in brief: as §1
NCI-H226 = assay: Growth inhibition of human NCI-H226 cells after 48 hrs; format: functional; conditions: NCI-H226, 48 h; method in brief: as §1
[5] = Growth inhibition of human RXF393 cells after 48 hrs; format: functional; conditions: RXF 393, 48 h; method in brief: as §1
SN12C = assay: Growth inhibition of human SN12C cells after 48 hrs; format: functional; method in brief: as §2
MCF7 = assay: Cytotoxicity against human MCF7 cells assessed as cell viability after 24 hrs incubation by MTT assay; format: functional, cell-based; conditions: MCF7, 24 h
Method in brief: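 Cell lines came from DSMZ; primary human fibroblasts served as non-cancer controls. Cells were grown in medium with 10% FCS, seeded at 50,000 cells/ml, and grown 2 days at 37 °C, 10% CO2. Serial dilutions were then added for 24 h. MTT (final 0.5 mg/ml) was added for 2 h. Formazan was pelleted, PBS-washed, dissolved in isopropanol/0.4% HCl and read at 590 nm. Two parallel experiments were run. IC50 was taken as the concentration giving 50% of untreated-control absorbance.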

CAKI-1 = assay: Growth inhibition of human CAKI-1 cells after 48 hrs; format: functional; conditions: CAKI-1, 48 h; method in brief: as §1
[6] = Growth inhibition of human PC3 cells after 48 hrs; format: functional; conditions: PC-3, 48 h; method in brief: as §1
[7] = Growth inhibition of human EKVX cells after 48 hrs; format: functional; method in brief: as §1
M14 = assay: Growth inhibition of human M14 cells after 48 hrs; format: functional; conditions: M14, 48 h; method in brief: as §1
NCI-H322M = assay: Growth inhibition of human NCI-H322M cells after 48 hrs; format: functional; conditions: read-out: pLC50 (the source's name) (converted); method in brief: as §1
MDA-MB-468 = assay: Growth inhibition of human MDA-MB-468 cells after 48 hrs; format: functional; conditions: MDA-MB-468, 48 h; method in brief: as §1
[8] = Growth inhibition of human OVCAR5 cells after 48 hrs; format: functional; conditions: OVCAR-5, 48 h; method in brief: as §1
Pseudomonas aeruginosa = assay: Antimicrobial activity against Pseudomonas aeruginosa assessed as inhibition at 20 ug/6 mm disk after 1 to 2 days by agar diffusion assay; format: functional; method in brief: as §3
ACHN = assay: Growth inhibition of human ACHN cells after 48 hrs; format: functional; method in brief: as §1
[9] = Growth inhibition of human Hs 578T cells after 48 hrs; format: functional; method in brief: as §1
[10] = Growth inhibition of human OVCAR3 cells after 48 hrs; format: functional; conditions: OVCAR-3, 48 h; method in brief: as §1
SW-620 = assay: Growth inhibition of human SW620 cells after 48 hrs; format: functional; conditions: SW-620, 48 h; method in brief: as §2
Malme-3M = assay: Growth inhibition of human MALME-3M cells after 48 hrs; format: functional; method in brief: as §1
NCI-H460 = assay: Growth inhibition of human NCI-H460 cells after 48 hrs; format: functional; conditions: NCI-H460, 48 h; method in brief: as §1
Mycolicibacterium phlei = assay: Antimicrobial activity against Mycobacterium phlei assessed as inhibition at 20 ug/6 mm disk after 1 to 2 days by agar diffusion assay; format: functional; method in brief: as §3
[11] = read-out: pLC50 (the source's name) (converted)

COc1ccc(N(CC(=O)NCCC[Te]c2ccccc2)C(=O)c2ccccc2)cc1
GI50 (KM12): 3.16 µM | CC50 (KM12; [11]): 46.8 µM | TGI (KM12; read-out: pTGI (converted)): 11.7 µM | GI50 (U-251): 2.82 µM | CC50 (U-251; [11]): 74.1 µM | TGI (U-251; read-out: pTGI (converted)): 9.33 µM | diameter of the inhibition zone (DIZ) (Candida albicans): 0 mm | GI50 (DU-145): 3.89 µM | LC50 (DU-145): 64.6 µM | TGI (DU-145; read-out: pTGI (converted)): 13.8 µM | GI50 [1]: 2.95 µM | CC50 [1, 11]: > 100 µM | TGI ([1]; read-out: pTGI (converted)): 15.1 µM | diameter of the inhibition zone (DIZ) (Klebsiella pneumoniae): 12 mm | GI50 (IGROV-1): 2.88 µM | CC50 (IGROV-1; [11]): 55 µM | TGI (IGROV-1; read-out: pTGI (converted)): 8.32 µM | GI50 (786-0): 5.13 µM | LC50 (786-0): 64.6 µM | TGI (786-0; read-out: pTGI (converted)): 19.5 µM | GI50 [2]: 2.29 µM | CC50 [2, 11]: 28.8 µM | TGI ([2]; read-out: pTGI (converted)): 6.03 µM | GI50 (TK-10): 3.89 µM | LC50 (TK-10): 69.2 µM | TGI (TK-10; read-out: pTGI (converted)): 11.5 µM | GI50 (MDA-MB-231): 2.63 µM | LC50 (MDA-MB-231): > 100 µM | TGI (MDA-MB-231; read-out: pTGI (converted)): 4.79 µM | GI50 [3]: 2.57 µM | CC50 [3, 11]: > 100 µM | TGI ([3]; read-out: pTGI (converted)): 6.03 µM | GI50 (SK-MEL-28): 4.17 µM | CC50 (SK-MEL-28; [11]): 45.7 µM | TGI (SK-MEL-28; read-out: pTGI (converted)): 15.5 µM | GI50 [4]: 3.02 µM | CC50 [4, 11]: 36.3 µM | TGI ([4]; read-out: pTGI (converted)): 8.13 µM | GI50 (NCI-H226): 2.63 µM | CC50 (NCI-H226; [11]): 100 µM | TGI (NCI-H226; read-out: pTGI (converted)): 7.24 µM | GI50 [5]: 12 µM | LC50 [5]: 75.9 µM | TGI ([5]; read-out: pTGI (converted)): 30.2 µM | GI50 (SN12C): 2.69 µM | LC50 (SN12C): > 100 µM | TGI (SN12C; read-out: pTGI (converted)): 8.51 µM | IC50 (MCF7): 27 µM | GI50 (CAKI-1): 2.95 µM | LC50 (CAKI-1): > 100 µM | TGI (CAKI-1; read-out: pTGI (converted)): 14.8 µM | GI50 [6]: 2.69 µM | LC50 [6]: > 100 µM | TGI ([6]; read-out: pTGI (converted)): 12.6 µM | GI50 [7]: 4.07 µM | CC50 [7, 11]: > 100 µM | TGI ([7]; read-out: pTGI (converted)): 5.25 µM | GI50 (M14): 4.17 µM | CC50 (M14; [11]): 63.1 µM | TGI (M14; read-out: pTGI (converted)): 15.5 µM | CC50 (NCI-H322M): > 100 µM | GI50 (MDA-MB-468): 4.27 µM | LC50 (MDA-MB-468): 56.2 µM | TGI (MDA-MB-468; read-out: pTGI (converted)): 17.8 µM | GI50 [8]: 3.8 µM | LC50 [8]: 52.5 µM | TGI ([8]; read-out: pTGI (converted)): 11.5 µM | diameter of the inhibition zone (DIZ) (Pseudomonas aeruginosa): 9 mm | GI50 (ACHN): 3.16 µM | LC50 (ACHN): 39.8 µM | TGI (ACHN; read-out: pTGI (converted)): 9.55 µM | LC50 [9]: > 100 µM | GI50 [10]: 5.75 µM | CC50 [10, 11]: 56.2 µM | TGI ([10]; read-out: pTGI (converted)): 20 µM | GI50 (SW-620): 3.89 µM | CC50 (SW-620; [11]): 56.2 µM | TGI (SW-620; read-out: pTGI (converted)): 14.5 µM | GI50 (Malme-3M): 16.6 µM | CC50 (Malme-3M; [11]): 72.4 µM | TGI (Malme-3M; read-out: pTGI (converted)): 34.7 µM | GI50 (NCI-H460): 0.537 µM | CC50 (NCI-H460; [11]): 8.71 µM | TGI (NCI-H460; read-out: pTGI (converted)): 2.4 µM | diameter of the inhibition zone (DIZ) (Mycolicibacterium phlei): 17 mm

From ChEMBL document CHEMBL3351600, “Sulfur, selenium and tellurium pseudopeptides: synthesis and biological evaluation” (Bioorg Med Chem, 2014)
